The M2OR odorant receptor database

Key:
Conditions in all cases: stereoisomer not certain
[1] = system: O51D1 I89V
Outline: (§1)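 Each receptor–molecule pair is labelled responsive or non-responsive (inactive) according to whether the original authors judged the measured signal statistically different from baseline. The data were taken from the main text and supplementary material of published papers and checked for typos and inconsistencies. Assay methods differed by source, with transient luciferase assays in mammalian cell lines being common.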

[2] = system: O51F1
Outline: as §1
Target sequence in this assay (as listed by the source): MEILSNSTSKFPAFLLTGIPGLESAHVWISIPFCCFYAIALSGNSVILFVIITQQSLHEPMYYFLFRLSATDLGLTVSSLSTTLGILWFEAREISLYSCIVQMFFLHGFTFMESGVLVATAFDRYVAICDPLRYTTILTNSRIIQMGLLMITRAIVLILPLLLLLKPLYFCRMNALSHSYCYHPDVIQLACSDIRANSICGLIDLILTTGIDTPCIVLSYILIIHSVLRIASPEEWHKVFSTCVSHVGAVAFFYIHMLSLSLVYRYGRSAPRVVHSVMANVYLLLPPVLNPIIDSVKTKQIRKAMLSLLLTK

[3] = system: O51F1; remark: listed apart in the source
Outline: as §1
Target sequence in this assay (as listed by the source): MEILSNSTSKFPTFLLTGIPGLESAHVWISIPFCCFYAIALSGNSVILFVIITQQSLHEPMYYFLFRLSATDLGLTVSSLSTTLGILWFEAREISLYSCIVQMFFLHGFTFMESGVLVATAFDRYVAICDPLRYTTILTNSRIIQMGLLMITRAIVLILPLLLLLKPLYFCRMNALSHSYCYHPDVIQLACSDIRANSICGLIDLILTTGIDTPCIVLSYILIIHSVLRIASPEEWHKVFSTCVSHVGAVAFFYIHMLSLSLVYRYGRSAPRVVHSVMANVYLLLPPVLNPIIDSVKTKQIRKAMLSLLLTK

[4] = system: O51F2 Y341S
Outline: as §1

[5] = system: O51G1
Outline: as §1

[6] = system: O51I1 V164L
Outline: as §1

[7] = system: O51J1 R75H I202V
Outline: as §1

[8] = system: O51L1
Outline: as §1
Target sequence in this assay (as listed by the source): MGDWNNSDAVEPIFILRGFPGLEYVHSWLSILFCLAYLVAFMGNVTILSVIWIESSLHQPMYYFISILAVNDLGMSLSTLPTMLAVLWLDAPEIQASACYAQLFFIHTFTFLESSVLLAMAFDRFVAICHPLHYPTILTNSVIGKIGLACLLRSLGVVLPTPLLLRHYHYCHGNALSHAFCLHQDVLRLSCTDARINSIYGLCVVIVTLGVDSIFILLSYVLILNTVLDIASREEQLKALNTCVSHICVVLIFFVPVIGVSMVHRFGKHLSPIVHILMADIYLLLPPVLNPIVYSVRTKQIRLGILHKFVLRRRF

[9] = system: O51L1; remark: listed apart in the source
Outline: as §1

[10] = system: O51T1
Outline: as §1

[11] = system: O51V1 L36F N51T G96W
Outline: as §1

[12] = system: O52A1
Outline: as §1

[13] = system: O52B6 V288I
Outline: as §1

[14] = system: O52E2 R264C
Outline: as §1

[15] = system: O52E4
Outline: as §1

[16] = system: O52E5
Outline: as §1

[17] = system: O52E8
Outline: as §1

[18] = system: O52H1 A89T H130R C242R
Outline: as §1

[19] = system: O52H1 H130R C242R
Outline: as §1

[20] = system: O52H1
Outline: as §1
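Further: active if original authors judged signal statistically different from baseline.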

Chain of O52H1 (as listed by the source): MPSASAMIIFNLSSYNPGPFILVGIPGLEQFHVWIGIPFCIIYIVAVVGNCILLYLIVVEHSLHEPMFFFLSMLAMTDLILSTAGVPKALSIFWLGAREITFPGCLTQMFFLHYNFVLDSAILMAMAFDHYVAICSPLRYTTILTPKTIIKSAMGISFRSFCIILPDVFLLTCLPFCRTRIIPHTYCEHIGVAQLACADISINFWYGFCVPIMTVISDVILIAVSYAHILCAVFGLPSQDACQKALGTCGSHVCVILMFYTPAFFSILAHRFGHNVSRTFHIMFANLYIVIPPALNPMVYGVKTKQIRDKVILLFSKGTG
Chain of O52E8 (as listed by the source): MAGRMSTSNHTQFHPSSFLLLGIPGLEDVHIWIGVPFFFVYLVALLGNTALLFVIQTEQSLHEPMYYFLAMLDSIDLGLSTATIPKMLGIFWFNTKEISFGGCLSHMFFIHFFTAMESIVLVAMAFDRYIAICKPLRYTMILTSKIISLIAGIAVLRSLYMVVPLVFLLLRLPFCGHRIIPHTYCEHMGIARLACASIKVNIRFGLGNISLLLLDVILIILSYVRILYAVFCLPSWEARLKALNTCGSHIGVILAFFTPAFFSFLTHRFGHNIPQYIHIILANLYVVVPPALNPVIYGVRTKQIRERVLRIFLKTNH
Chain of O51D1 I89V (as listed by the source, stated change not applied): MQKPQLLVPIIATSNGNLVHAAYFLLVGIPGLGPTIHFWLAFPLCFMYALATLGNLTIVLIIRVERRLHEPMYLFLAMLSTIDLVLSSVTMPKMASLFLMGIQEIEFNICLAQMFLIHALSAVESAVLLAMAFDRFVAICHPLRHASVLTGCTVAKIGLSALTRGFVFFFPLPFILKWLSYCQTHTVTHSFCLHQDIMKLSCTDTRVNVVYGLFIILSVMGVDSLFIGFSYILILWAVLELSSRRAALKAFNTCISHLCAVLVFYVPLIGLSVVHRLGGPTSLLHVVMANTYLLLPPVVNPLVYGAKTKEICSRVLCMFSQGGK
Chain of O52B6 V288I (as listed by the source, stated change not applied): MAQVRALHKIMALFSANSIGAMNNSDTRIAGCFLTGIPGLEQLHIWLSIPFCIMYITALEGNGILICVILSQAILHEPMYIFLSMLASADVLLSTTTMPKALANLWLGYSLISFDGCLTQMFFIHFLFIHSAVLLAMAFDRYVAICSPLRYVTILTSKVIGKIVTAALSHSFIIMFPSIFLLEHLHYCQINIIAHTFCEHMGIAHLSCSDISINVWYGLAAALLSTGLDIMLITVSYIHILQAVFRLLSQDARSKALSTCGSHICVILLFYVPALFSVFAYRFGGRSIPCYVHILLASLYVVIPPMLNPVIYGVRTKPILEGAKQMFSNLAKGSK
Chain of O52E4 (as listed by the source): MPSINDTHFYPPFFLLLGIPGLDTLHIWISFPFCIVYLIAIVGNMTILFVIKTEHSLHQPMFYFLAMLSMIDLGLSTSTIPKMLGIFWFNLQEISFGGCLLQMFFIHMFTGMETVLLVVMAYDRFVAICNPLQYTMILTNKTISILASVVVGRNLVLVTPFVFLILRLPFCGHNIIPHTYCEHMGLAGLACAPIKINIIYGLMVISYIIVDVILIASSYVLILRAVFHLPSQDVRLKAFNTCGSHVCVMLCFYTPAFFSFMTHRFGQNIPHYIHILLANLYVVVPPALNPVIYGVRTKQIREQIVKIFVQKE
Chain of O51T1 (as listed by the source): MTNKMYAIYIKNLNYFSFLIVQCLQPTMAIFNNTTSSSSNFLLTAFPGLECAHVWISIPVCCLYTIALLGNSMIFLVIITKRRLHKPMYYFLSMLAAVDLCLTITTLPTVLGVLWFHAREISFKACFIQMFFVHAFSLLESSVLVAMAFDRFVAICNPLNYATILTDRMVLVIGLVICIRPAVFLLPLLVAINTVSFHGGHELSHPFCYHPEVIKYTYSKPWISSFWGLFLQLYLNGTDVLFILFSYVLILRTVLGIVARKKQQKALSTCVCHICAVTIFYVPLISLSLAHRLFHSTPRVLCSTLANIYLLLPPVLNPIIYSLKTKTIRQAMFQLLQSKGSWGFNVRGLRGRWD
Chain of O51F2 Y341S (as listed by the source, stated change not applied): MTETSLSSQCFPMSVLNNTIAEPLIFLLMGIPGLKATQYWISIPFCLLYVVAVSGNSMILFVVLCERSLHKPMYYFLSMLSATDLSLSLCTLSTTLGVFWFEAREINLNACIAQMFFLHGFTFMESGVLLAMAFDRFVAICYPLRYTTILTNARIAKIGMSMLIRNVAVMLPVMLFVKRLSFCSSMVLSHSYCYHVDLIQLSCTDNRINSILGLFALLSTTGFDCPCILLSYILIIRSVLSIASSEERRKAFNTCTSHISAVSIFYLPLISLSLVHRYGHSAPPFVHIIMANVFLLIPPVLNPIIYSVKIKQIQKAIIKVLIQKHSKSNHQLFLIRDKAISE
Chain of O52A1 (as listed by the source): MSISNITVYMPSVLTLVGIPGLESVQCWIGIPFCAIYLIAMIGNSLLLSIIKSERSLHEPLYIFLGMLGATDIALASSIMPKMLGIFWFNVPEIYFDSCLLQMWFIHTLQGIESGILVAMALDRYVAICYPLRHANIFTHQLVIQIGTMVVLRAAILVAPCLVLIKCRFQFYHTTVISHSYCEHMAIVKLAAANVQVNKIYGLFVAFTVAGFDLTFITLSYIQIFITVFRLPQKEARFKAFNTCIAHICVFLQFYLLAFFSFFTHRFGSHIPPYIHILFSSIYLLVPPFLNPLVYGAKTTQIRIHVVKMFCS
Chain of O52E5 (as listed by the source): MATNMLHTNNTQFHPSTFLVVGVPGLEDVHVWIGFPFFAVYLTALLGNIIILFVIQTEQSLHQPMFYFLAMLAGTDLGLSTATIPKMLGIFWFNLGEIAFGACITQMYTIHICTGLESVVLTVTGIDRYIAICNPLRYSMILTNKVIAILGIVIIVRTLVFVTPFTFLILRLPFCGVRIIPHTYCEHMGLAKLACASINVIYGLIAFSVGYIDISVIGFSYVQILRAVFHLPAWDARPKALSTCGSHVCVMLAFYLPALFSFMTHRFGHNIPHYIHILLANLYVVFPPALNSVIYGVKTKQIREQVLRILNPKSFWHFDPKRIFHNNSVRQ
Chain of O52E2 R264C (as listed by the source, stated change not applied): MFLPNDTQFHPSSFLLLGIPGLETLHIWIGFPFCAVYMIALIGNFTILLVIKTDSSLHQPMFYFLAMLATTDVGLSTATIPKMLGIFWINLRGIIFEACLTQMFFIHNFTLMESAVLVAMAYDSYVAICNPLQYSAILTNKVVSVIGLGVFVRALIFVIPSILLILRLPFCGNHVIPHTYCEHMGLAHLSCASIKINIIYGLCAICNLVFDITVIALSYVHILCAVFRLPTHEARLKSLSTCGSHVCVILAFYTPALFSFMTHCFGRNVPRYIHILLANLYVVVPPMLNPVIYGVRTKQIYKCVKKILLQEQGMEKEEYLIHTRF
Chain of O51I1 V164L (as listed by the source, stated change not applied): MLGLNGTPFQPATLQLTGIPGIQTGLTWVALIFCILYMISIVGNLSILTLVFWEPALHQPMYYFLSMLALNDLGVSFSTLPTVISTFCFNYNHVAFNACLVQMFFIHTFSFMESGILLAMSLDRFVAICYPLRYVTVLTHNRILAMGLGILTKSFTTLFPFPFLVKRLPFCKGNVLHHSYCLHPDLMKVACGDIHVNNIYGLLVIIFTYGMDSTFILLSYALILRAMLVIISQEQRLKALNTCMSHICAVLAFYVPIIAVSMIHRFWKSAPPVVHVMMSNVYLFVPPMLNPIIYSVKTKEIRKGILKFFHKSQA
Chain of O51G1 (as listed by the source): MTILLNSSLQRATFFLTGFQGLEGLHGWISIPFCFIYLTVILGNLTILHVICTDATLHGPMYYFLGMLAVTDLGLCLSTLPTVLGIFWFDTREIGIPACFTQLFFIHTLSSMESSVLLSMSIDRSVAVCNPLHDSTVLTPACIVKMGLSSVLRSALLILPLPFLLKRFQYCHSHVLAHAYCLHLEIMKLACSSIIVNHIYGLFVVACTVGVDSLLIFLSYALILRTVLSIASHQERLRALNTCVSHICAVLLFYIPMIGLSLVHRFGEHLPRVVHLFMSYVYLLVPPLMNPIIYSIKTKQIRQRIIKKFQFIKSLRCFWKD

SMILES | odorant receptor agonist call [1] | odorant receptor agonist call [2] | odorant receptor agonist call [3] | odorant receptor agonist call [4] | odorant receptor agonist call [5] | odorant receptor agonist call [6] | odorant receptor agonist call [7] | odorant receptor agonist call [8] | odorant receptor agonist call [9] | odorant receptor agonist call [10] | odorant receptor agonist call [11] | odorant receptor agonist call [12] | odorant receptor agonist call [13] | odorant receptor agonist call [14] | odorant receptor agonist call [15] | odorant receptor agonist call [16] | odorant receptor agonist call [17] | odorant receptor agonist call [18] | odorant receptor agonist call [19] | odorant receptor agonist call [20]
C=CCOC(=O)Cc1ccccc1 | inactive | inactive | inactive | inactive | inactive | inactive | inactive | active | active | inactive | inactive | inactive | inactive | inactive | inactive | inactive | inactive | inactive | inactive | inactive
Cc1c([N+](=O)[O-])c(C)c([N+](=O)[O-])c(C(C)(C)C)c1[N+](=O)[O-] | – | – | – | – | – | – | – | – | – | – | – | – | – | – | – | – | inactive | – | – | inactive
